Measurements collected from several papers.
Lines come from different studies, so protocols differ. Values after ≈ are worked out from the molar mass of the structure shown.

Compound | target or system | test | system | setting | measurement | value
CC[C@@H]1CN2CCc3c([nH]c4cccc(OC)c34)[C@H]2C[C@@H]1/C(=C\OC)C(=O)OC | dog Hepatocyte | metabolic stability | hepatocytes | – | half-life | > 2 h
CCN(CC)CCO[C@H]1CC[C@@]2(C)C(=CC[C@@H]3[C@@H]2CC[C@]2(C)C(=O)CC[C@@H]32)C1 | MA104 | cell growth or viability, MTS | – | 24 h | CC50 | 219 µM
Nc1ncc(-c2nc(N3CCOCC3)nc(N3CCOCC3)n2)c(C(F)F)n1 | – | shake flask | FeSSIF | 24 h | thermodynamic solubility | 13.9 µM (≈ 5.48 µg/mL)
CC(=O)N[C@@H](CC(N)=O)C(=O)N[C@@H](CC(N)=O)C(=O)N[C@@H](CC(C)C)C(=O)N[C@H]1CSSC[C@@H](C(=O)N[C@H](C(N)=O)[C@@H](C)O)NC(=O)[C@H](CCCNC(=N)N)NC(=O)[C@H](Cc2c[nH]cn2)NC(=O)[C@H](Cc2cccc3ccccc23)NC(=O)CNC(=O)[C@H](Cc2c[nH]c3ccccc23)NC(=O)[C@H](CC(=O)O)NC(=O)[C@H](CCC(N)=O)NC(=O)[C@H](Cc2cccc3ccccc23)NC(=O)[C@H](C(C)C)NC1=O | – | – | PBS | pH 7.4 | solubility | 270 µg/mL (≈ 136 µM)
COc1ccc2[nH]cc(CCN(C)C)c2c1 | – | potentiometric | water | – | pKa | 9.1
N[C@@H]1C[C@H]1c1ccccc1 (racemic) | Cytochrome P450 2A6 (CYP2A6, Homo sapiens, UniProt P11509) | enzyme activity, inhibitor, fluorescence | – | – | IC50 | 0.49 µM
Cc1ncc(C)n2nc(/C=C/c3nc(N4CCCC4)cc(N4CCOCC4)n3)nc12 | – | – | male beagle dog, plasma | oral, 0.3 mg/kg | bioavailability | 42%
CC1(C)CC(NC(=O)C(=O)Nc2ccc(Cl)cc2)CC(C)(C)N1 | Cf2Th-CCR5 | cell growth or viability, MTS | – | 48 h | CC50 | > 100 µM
C#Cc1ccc2c(c1)C(c1ccccn1)=NCc1c(-c3cnco3)ncn1-2 | – | – | water | 90 min, 37 °C | kinetic solubility | 517 µg/mL (≈ 1470 µM)
CC[C@H](C)[C@H](NC(C)=O)C(=O)N[C@H]1CSSC[C@@H](C(=O)N[C@H](C(N)=O)[C@@H](C)O)NC(=O)[C@H](CCCNC(=N)N)NC(=O)[C@H](Cc2c[nH]cn2)NC(=O)[C@@](C)(CC)NC(=O)CNC(=O)[C@H](Cc2c[nH]c3ccccc23)NC(=O)[C@H](CC(=O)O)NC(=O)[C@H](CCC(N)=O)NC(=O)[C@H](Cc2c[nH]c3ccccc23)NC(=O)[C@H](C(C)C)NC1=O | – | – | PBS | pH 7.4 | solubility | 3600 µg/mL (≈ 2190 µM)
